In ChEMBL document CHEMBL1137780, “Isocombretastatins a versus combretastatins a: the forgotten isoCA-4 isomer as a highly promising cytotoxic and antitubulin agent” (J Med Chem, 2009):
Calls of active or inactive are those of the source. The rule behind the calls is not given here.

Assays:
K562 [1] = test: Cytotoxicity against human K562 cells after 72 hrs; format: functional, cell-based; details: K562, 72 h
How it was run: (§1)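 Human K562 (chronic myelogenous leukemia) or MDA-MB231 (breast cancer) cells exposed to compound for 72 h; IC50 taken as concentration reducing cell growth by 50%, averaged over three experiments.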

K562 [2] = test: Cell cycle arrest in human K562 cells assessed as decrease in S phase accumulation after 24 hrs; format: functional, cell-based
How it was run: (§2)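 K562 leukemia cells cultured 24 h with increasing concentrations of test agent; DNA content measured by propidium iodide staining and flow cytometry to give cell-cycle phase distribution (G1, S, G2/M).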

HCT-116 [3] = test: Cytotoxicity against human HCT116 cells after 72 hrs; format: functional, cell-based; details: HCT-116, 72 h
How it was run: (§3)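 Human tumour cell lines (H1299 non-small-cell lung carcinoma, HCT116 colon carcinoma) were exposed to the test drug for 72 h. IC50 is the concentration that reduced cell growth by 50%, taken as the average of three experiments.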

[4] = Inhibition of tubulin polymerization assessed as blockade of microtubule assembly
MDA-MB-231 = test: Cytotoxicity against human MDA-MB-231 cells after 72 hrs; format: functional, cell-based; details: MDA-MB-231, 72 h; how it was run: as §1
K562 [5] = test: Cell cycle arrest in human K562 cells assessed as decrease in G1 phase accumulation after 24 hrs; format: functional, cell-based; how it was run: as §2
K562 [6] = test: Cell cycle arrest in human K562 cells assessed as increase in G2/M phase accumulation after 24 hrs; format: functional, cell-based; how it was run: as §2
[7] = Cytotoxicity against human H1299 cells after 72 hrs; format: functional, cell-based; details: NCI-H1299, 72 h; how it was run: as §3
NCI-H460 [8] = test: Cytotoxicity against human H460 cells; format: functional, cell-based
HCT-116 [9] = test: Ratio of IC50 of drug to IC50 for combretastatin CA-4 against human HCT116 cells; format: functional
[10] = Cytotoxicity against human NCI60 cells; format: functional
NCI-H460 [11] = test: Ratio of IC50 of drug to IC50 for combretastatin CA-4 against human H460 cells; format: functional
P388 = test: Cytotoxicity against mouse P388 cells; format: functional; details: read-out: ED50 (the source's name)
Colon 26 = test: Ratio of IC50 of drug to IC50 for combretastatin CA-4 against mouse Colon 26 cells; format: functional

C=C(c1ccc(OC)c(O)c1)c1cc(OC)c(OC)c(OC)c1
IC50 (K562 [1]): 5 nM
Activity (K562 [2]): Active
IC50 (HCT-116 [3]): 2.5 nM
IC50 ([4]; read-out: IC50): 2200 nM
IC50 (MDA-MB-231): 4 nM
Activity (K562 [5]): Active
Activity (K562 [6]): Dose-dependent effect
IC50 [7]: 5 nM

COc1ccc(C(=C(F)F)c2cc(OC)c(OC)c(OC)c2)cc1O
IC50 ([4]; read-out: IC50): 2500 nM
Activity (NCI-H460 [8]): Active
Ratio IC50 (HCT-116 [9]): 2.6

COc1ccc(/C=C\c2cc(OC)c(OC)c(OC)c2)c(O)c1O [COMBRETASTATIN A-1]
GI50 [10]: 16.2 nM

COc1ccc(/C=C\c2cc(OC)c3c(c2)OCO3)cc1O [Combretastatin A-2]
GI50 [10]: 31.6 nM

COc1ccc(C(=O)c2cc(OC)c(OC)c(OC)c2)cc1O [PHENSTATIN]
IC50 (K562 [1]): 41 nM
IC50 (HCT-116 [3]): 33 nM
IC50 ([4]; read-out: IC50): 2000 nM
IC50 (MDA-MB-231): 28 nM
IC50 [7]: 21 nM

COc1ccc(/C(=C/C#N)c2cc(OC)c(OC)c(OC)c2)cc1O (mixture of isomers)
IC50 (HCT-116 [3]): 3 nM
IC50 ([4]; read-out: IC50): 4300 nM
Ratio IC50 (HCT-116 [9]): 1.3

COc1ccc(/C=C\c2cc(OC)c(OC)c(OC)c2)cc1O [COMBRETASTATIN A4]
IC50 (K562 [1]): 3.6 nM
IC50 (HCT-116 [3]): 2.3 nM
IC50 (MDA-MB-231): 3 nM
GI50 [10]: 3.2 nM
IC50 [7]: 5 nM

C=C(c1ccc(OC)c(O)c1)c1cc(OC)c2c(c1)OCO2
IC50 (K562 [1]): 38 nM
IC50 (HCT-116 [3]): 38 nM
IC50 ([4]; read-out: IC50): 3400 nM
IC50 (MDA-MB-231): 48 nM
IC50 [7]: 32 nM

COc1cc2c(c(OC)c1OC)-c1ccc(OC)c(=O)cc1[C@@H](NC(C)=O)CC2 [COLCHICINE]
IC50 (K562 [1]): 29 nM
IC50 (HCT-116 [3]): 32 nM
IC50 ([4]; read-out: IC50): 2100 nM
IC50 (MDA-MB-231): 26 nM
IC50 [7]: 30 nM

COc1ccc(/C(F)=C(/F)c2cc(OC)c(OC)c(OC)c2)cc1O
Activity (NCI-H460 [8]): Active
Ratio IC50 (NCI-H460 [11]): 1.6

C=C(c1cc(OC)c(OC)c(OC)c1)c1ccc(OC)c(O)c1O
IC50 (K562 [1]): 750 nM
IC50 (HCT-116 [3]): 850 nM
IC50 ([4]; read-out: IC50): 2100 nM
IC50 (MDA-MB-231): 820 nM
IC50 [7]: 2000 nM

COc1ccc(/C=C\c2cc(O)c(OC)c(OC)c2)cc1OC
EC50 (P388): 900 nM

COc1ccc(/C=C(/C#N)c2cc(OC)c(OC)c(OC)c2)cc1O
Ratio IC50 (Colon 26): 1.3

C=C(c1ccc(OC)c(OC)c1)c1cc(O)c(OC)c(OC)c1
IC50 (K562 [1]): 3100 nM
IC50 (HCT-116 [3]): 2800 nM
IC50 [4]: Not Active
IC50 (MDA-MB-231): 3000 nM
IC50 [7]: 5000 nM

COc1ccc(/C=C\c2cc(O)c(OC)c(OC)c2)cc1O
EC50 (P388): 26 nM

C=C(c1ccc(OC)c(O)c1)c1cc(O)c(OC)c(OC)c1
IC50 (K562 [1]): 52 nM
IC50 (HCT-116 [3]): 34 nM
IC50 ([4]; read-out: IC50): 5000 nM
IC50 (MDA-MB-231): 8 nM
IC50 [7]: 25 nM
